From ChEMBL document CHEMBL3272347, “Adamantanamine derivatives. Antimicrobial activities of certain Mannich bases” (1976)
Values after ≈ are worked out from the molar mass of the structure shown.

Assays:
Type in all cases: functional
Escherichia coli [1] = assay: Antimicrobial activity against Escherichia coli ATCC 8739 assessed as zone of inhibition after 24 hrs at 2 mg/0.1 ml by agar diffusion method
Summary of the method: (§1)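 Bacteria were tested on seeded agar plates with 12.7-mm disks, each loaded with 0.1 ml of compound in Me2SO (stock used directly or Me2SO-diluted). Disks were held 30 min on a wire screen before placement, four per plate. Incubation was 37°, 24 hr. Inhibition zones were measured by caliper to the nearest 0.1 mm. Replicates were 2–4 per dilution over at least two separate days, averaged.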

Aspergillus niger [2] = assay: Antimicrobial activity against Aspergillus niger OU S-23 assessed as zone of inhibition after 48 hrs at 2 mg/0.1 ml by agar diffusion method
Summary of the method: (§2)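 Disk agar diffusion on SDA. Compound in Me2SO stock, used neat or diluted in Me2SO, was loaded at 0.1 ml per 12.7-mm disk. Disks stood 30 min on mesh, then went four per seeded plate. Plates ran at 37° for 48 hr (A. niger) or 24 hr (C. albicans). Zones were read by caliper to 0.1 mm. There were 2–4 replicate disks per dilution and ≥2 experiments on separate days with same-day stocks; results were averaged.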

Mycolicibacterium phlei [3] = assay: Antimicrobial activity against Mycobacterium phlei ATCC 356 assessed as zone of inhibition after 48 hrs at 0.25 mg/0.1 ml by agar diffusion method
Summary of the method: (§3)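 Mycobacterium disk diffusion on MDTM agar. Each disk (12.7 mm) got 0.1 ml of Me2SO solution, was air-stood 30 min, then was placed four per seeded plate. Plates were incubated at 37° for 48 hr. Zone diameter was measured by caliper to 0.1 mm. Results averaged 2–4 replicate disks and ≥2 independent-day experiments.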

Escherichia coli [4] = assay: Antimicrobial activity against Escherichia coli ATCC 10586 assessed as zone of inhibition after 24 hrs at 1 mg/0.1 ml by agar diffusion method; summary of the method: as §1
Candida albicans [5] = assay: Antimicrobial activity against Candida albicans CDC MI-023 assessed as zone of inhibition after 24 hrs at 0.5 mg/0.1 ml by agar diffusion method; summary of the method: as §2
[6] = test system: Mycolicibacterium smegmatis; assay: Antimicrobial activity against Mycobacterium smegmatis by tube dilution method
Summary of the method: (§4)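 MIC was found by tube dilution, with Me2SO as carrier solvent diluted in the tubes. For M. smegmatis, separate determinations were made in MDTM broth and in MDTM agar.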

[7] = test system: Mycolicibacterium smegmatis; assay: Antimicrobial activity against Mycobacterium smegmatis OU 10049 assessed as zone of inhibition after 48 hrs at 0.25 mg/0.1 ml by agar diffusion method; summary of the method: as §3
Escherichia coli [8] = assay: Antimicrobial activity against Escherichia coli by tube dilution method; summary of the method: as §4
Staphylococcus aureus [9] = assay: Antimicrobial activity against Staphylococcus aureus ATCC 10001 assessed as zone of inhibition after 24 hrs at 0.1 mg/0.1 ml by agar diffusion method; summary of the method: as §1
Staphylococcus aureus [10] = assay: Antimicrobial activity against Staphylococcus aureus by tube dilution method; summary of the method: as §4
Pseudomonas aeruginosa [11] = assay: Antimicrobial activity against Pseudomonas aeruginosa OU 10048 assessed as zone of inhibition after 24 hrs at 4 mg/0.1 ml by agar diffusion method; summary of the method: as §1
Staphylococcus aureus [12] = assay: Antimicrobial activity against Staphylococcus aureus ATCC 10014 assessed as zone of inhibition after 24 hrs at 0.1 mg/0.1 ml by agar diffusion method; summary of the method: as §1
Escherichia coli [13] = assay: Antimicrobial activity against Escherichia coli ATCC 11303 assessed as zone of inhibition after 24 hrs at 1 mg/0.1 ml by agar diffusion method; summary of the method: as §1
Candida albicans [14] = assay: Antimicrobial activity against Candida albicans CDC MI-023 assessed as zone of inhibition after 24 hrs at 2 mg/0.1 ml by agar diffusion method; summary of the method: as §2
[15] = test system: Mycolicibacterium smegmatis; assay: Antimicrobial activity against Mycobacterium smegmatis OU 10049 assessed as zone of inhibition after 48 hrs at 0.5 mg/0.1 ml by agar diffusion method; summary of the method: as §3
Mycolicibacterium phlei [16] = assay: Antimicrobial activity against Mycobacterium phlei ATCC 356 assessed as zone of inhibition after 48 hrs at 0.5 mg/0.1 ml by agar diffusion method; summary of the method: as §3
Escherichia coli [17] = assay: Antimicrobial activity against Escherichia coli ATCC 10586 assessed as zone of inhibition after 24 hrs at 2 mg/0.1 ml by agar diffusion method; summary of the method: as §1
Escherichia coli [18] = assay: Antimicrobial activity against Escherichia coli ATCC 11303 assessed as zone of inhibition after 24 hrs at 2 mg/0.1 ml by agar diffusion method; summary of the method: as §1
Aspergillus niger [19] = assay: Antimicrobial activity against Aspergillus niger OU S-23 assessed as zone of inhibition after 48 hrs at 4 mg/0.1 ml by agar diffusion method; summary of the method: as §2
Staphylococcus aureus [20] = assay: Antimicrobial activity against Staphylococcus aureus ATCC 10001 assessed as zone of inhibition after 24 hrs at 2 mg/0.1 ml by agar diffusion method; summary of the method: as §1
Candida albicans [21] = assay: Antimicrobial activity against Candida albicans CDC MI-023 assessed as zone of inhibition after 24 hrs at 4 mg/0.1 ml by agar diffusion method; summary of the method: as §2
Staphylococcus aureus [22] = assay: Antimicrobial activity against Staphylococcus aureus ATCC 10014 assessed as zone of inhibition after 24 hrs at 2 mg/0.1 ml by agar diffusion method; summary of the method: as §1
Candida albicans [23] = assay: Antimicrobial activity against Candida albicans CDC MI-023 assessed as zone of inhibition after 24 hrs at 0.1 mg/0.1 ml by agar diffusion method; summary of the method: as §2
Escherichia coli [24] = assay: Antimicrobial activity against Escherichia coli ATCC 8739 assessed as zone of inhibition after 24 hrs at 1 mg/0.1 ml by agar diffusion method; summary of the method: as §1
Escherichia coli [25] = assay: Antimicrobial activity against Escherichia coli ATCC 11303 assessed as zone of inhibition after 24 hrs at 0.5 mg/0.1 ml by agar diffusion method; summary of the method: as §1
Staphylococcus aureus [26] = assay: Antimicrobial activity against Staphylococcus aureus ATCC 10001 assessed as zone of inhibition after 24 hrs at 0.05 mg/0.1 ml by agar diffusion method; summary of the method: as §1
Escherichia coli [27] = assay: Antimicrobial activity against Escherichia coli ATCC 8739 assessed as zone of inhibition after 24 hrs at 0.5 mg/0.1 ml by agar diffusion method; summary of the method: as §1
Staphylococcus aureus [28] = assay: Antimicrobial activity against Staphylococcus aureus ATCC 10014 assessed as zone of inhibition after 24 hrs at 0.05 mg/0.1 ml by agar diffusion method; summary of the method: as §1
Escherichia coli [29] = assay: Antimicrobial activity against Escherichia coli ATCC 10586 assessed as zone of inhibition after 24 hrs at 0.25 mg/0.1 ml by agar diffusion method; summary of the method: as §1
Escherichia coli [30] = assay: Antimicrobial activity against Escherichia coli ATCC 11303 assessed as zone of inhibition after 24 hrs at 0.1 mg/0.1 ml by agar diffusion method; summary of the method: as §1
Staphylococcus aureus [31] = assay: Antimicrobial activity against Staphylococcus aureus ATCC 10014 assessed as zone of inhibition after 24 hrs at 1 mg/0.1 ml by agar diffusion method; summary of the method: as §1
Staphylococcus aureus [32] = assay: Antimicrobial activity against Staphylococcus aureus ATCC 10001 assessed as zone of inhibition after 24 hrs at 1 mg/0.1 ml by agar diffusion method; summary of the method: as §1
[33] = test system: Mycolicibacterium smegmatis; assay: Antimicrobial activity against Mycobacterium smegmatis OU 10049 assessed as zone of inhibition after 48 hrs at 1 mg/0.1 ml by agar diffusion method; summary of the method: as §3
Staphylococcus aureus [34] = assay: Antimicrobial activity against Staphylococcus aureus ATCC 10014 assessed as zone of inhibition after 24 hrs at 0.5 mg/0.1 ml by agar diffusion method; summary of the method: as §1
Staphylococcus aureus [35] = assay: Antimicrobial activity against Staphylococcus aureus ATCC 10001 assessed as zone of inhibition after 24 hrs at 0.5 mg/0.1 ml by agar diffusion method; summary of the method: as §1
Aspergillus niger [36] = assay: Antimicrobial activity against Aspergillus niger OU S-23 assessed as zone of inhibition after 48 hrs at 0.25 mg/0.1 ml by agar diffusion method; summary of the method: as §2
Pseudomonas aeruginosa [37] = assay: Antimicrobial activity against Pseudomonas aeruginosa OU 10048 assessed as zone of inhibition after 24 hrs at 0.5 mg/0.1 ml by agar diffusion method; summary of the method: as §1
Staphylococcus aureus [38] = assay: Antimicrobial activity against Staphylococcus aureus ATCC 10014 assessed as zone of inhibition after 24 hrs at 0.25 mg/0.1 ml by agar diffusion method; summary of the method: as §1
Escherichia coli [39] = assay: Antimicrobial activity against Escherichia coli ATCC 10586 assessed as zone of inhibition after 24 hrs at 0.5 mg/0.1 ml by agar diffusion method; summary of the method: as §1
Staphylococcus aureus [40] = assay: Antimicrobial activity against Staphylococcus aureus ATCC 10001 assessed as zone of inhibition after 24 hrs at 0.25 mg/0.1 ml by agar diffusion method; summary of the method: as §1
Escherichia coli [41] = assay: Antimicrobial activity against Escherichia coli ATCC 8739 assessed as zone of inhibition after 24 hrs at 4 mg/0.1 ml by agar diffusion method; summary of the method: as §1
[42] = test system: Mycolicibacterium smegmatis; assay: Antimicrobial activity against Mycobacterium smegmatis OU 10049 assessed as zone of inhibition after 48 hrs at 0.1 mg/0.1 ml by agar diffusion method; summary of the method: as §3
Mycolicibacterium phlei [43] = assay: Antimicrobial activity against Mycobacterium phlei ATCC 356 assessed as zone of inhibition after 48 hrs at 0.1 mg/0.1 ml by agar diffusion method; summary of the method: as §3

SMILES	inhibition zone (IZ) (Escherichia coli [1]) [mm]	inhibition zone (IZ) (Aspergillus niger [2]) [mm]	inhibition zone (IZ) (Mycolicibacterium phlei [3]) [mm]	inhibition zone (IZ) (Escherichia coli [4]) [mm]	inhibition zone (IZ) (Candida albicans [5]) [mm]	MIC [6] [µg/mL]	inhibition zone (IZ) [7] [mm]	MIC (Escherichia coli [8]) [µg/mL]	inhibition zone (IZ) (Staphylococcus aureus [9]) [mm]	MIC (Staphylococcus aureus [10]) [µg/mL]	inhibition zone (IZ) (Pseudomonas aeruginosa [11]) [mm]	inhibition zone (IZ) (Staphylococcus aureus [12]) [mm]	inhibition zone (IZ) [15] [mm]	inhibition zone (IZ) (Mycolicibacterium phlei [16]) [mm]	inhibition zone (IZ) (Escherichia coli [17]) [mm]	inhibition zone (IZ) (Escherichia coli [18]) [mm]	inhibition zone (IZ) (Aspergillus niger [19]) [mm]	inhibition zone (IZ) (Escherichia coli [25]) [mm]	further results
Cl.O=C(CCNC12CC3CC(CC(C3)C1)C2)c1ccc([N+](=O)[O-])cc1	16.5	15.2	19.4	15.3	16.4	500	17.4	500	16	125	<14	15.8	–	–	–	–	–	–	inhibition zone (IZ) (Escherichia coli [13]): 16.5 mm
Cl.O=C(CCNC12CC3CC(CC(C3)C1)C2)c1cccc([N+](=O)[O-])c1	16.3	15	–	–	–	–	–	–	15.4	–	15	15.7	16.6	19.1	16.8	–	–	–	inhibition zone (IZ) (Candida albicans [14]): 16.2 mm; inhibition zone (IZ) (Escherichia coli [13]): 15.5 mm
CC(CNC12CC3CC(CC(C3)C1)C2)C(=O)c1ccccc1.Cl (stereo not drawn)	16.1	–	–	–	–	–	–	–	–	–	15	–	17	17.3	16.4	17.2	15	–	inhibition zone (IZ) (Staphylococcus aureus [20]): 16.2 mm; inhibition zone (IZ) (Candida albicans [21]): <15 mm; inhibition zone (IZ) (Staphylococcus aureus [22]): 16.3 mm
Cl.O=C(CCNC12CC3CC(CC(C3)C1)C2)c1cccc(Br)c1	–	–	20	17.4	–	125	17.6	500	18.7	125	15	17.5	–	–	–	–	16.8	17.5	inhibition zone (IZ) (Candida albicans [23]): 15.3 mm; inhibition zone (IZ) (Escherichia coli [24]): 18.2 mm
Cl.O=C(CCNC12CC3CC(CC(C3)C1)C2)c1ccc(Br)cc1	–	19	19.2	–	–	125	17	500	–	125	<15	–	–	–	–	–	–	–	inhibition zone (IZ) (Candida albicans [23]): 15.1 mm; inhibition zone (IZ) (Staphylococcus aureus [26]): 16.6 mm; inhibition zone (IZ) (Escherichia coli [27]): 17.8 mm; inhibition zone (IZ) (Staphylococcus aureus [28]): 17 mm; inhibition zone (IZ) (Escherichia coli [29]): 15.3 mm; inhibition zone (IZ) (Escherichia coli [30]): 15.6 mm
Cl.O=C(CCNC12CC3CC(CC(C3)C1)C2)c1ccc(F)cc1	–	–	–	16.5	16.6	250	–	1000	–	500	15	–	15.3	17.7	–	–	15	17.6	inhibition zone (IZ) (Staphylococcus aureus [31]): 16.6 mm; inhibition zone (IZ) (Staphylococcus aureus [32]): 19.1 mm; inhibition zone (IZ) (Escherichia coli [24]): 16.7 mm
Cl.O=C(CCNC12CC3CC(CC(C3)C1)C2)c1ccc(O)cc1	16	–	–	–	–	–	–	–	–	–	15	–	–	16.3	16	17.2	15	–	inhibition zone (IZ) [33]: 19 mm; inhibition zone (IZ) (Staphylococcus aureus [34]): 15.3 mm; inhibition zone (IZ) (Candida albicans [21]): 15.4 mm; inhibition zone (IZ) (Staphylococcus aureus [35]): 15.6 mm
Oc1ccc(/N=N/c2ccccc2)cc1CNC12CC3CC(CC(C3)C1)C2	–	–	–	–	<15	–	–	–	–	–	–	–	15.5	<15	–	–	–	<15	inhibition zone (IZ) (Escherichia coli [27]): 15 mm; inhibition zone (IZ) (Aspergillus niger [36]): 15 mm; inhibition zone (IZ) (Pseudomonas aeruginosa [37]): 15 mm; inhibition zone (IZ) (Staphylococcus aureus [38]): 15.4 mm; inhibition zone (IZ) (Escherichia coli [39]): 15 mm; inhibition zone (IZ) (Staphylococcus aureus [40]): <15 mm
Oc1ccc(-c2ccccc2)cc1CNC12CC3CC(CC(C3)C1)C2	–	–	–	–	–	62.5 (≈ 187 µM)	–	–	–	–	15	–	–	–	15	15.1	<15	–	inhibition zone (IZ) (Escherichia coli [41]): 15.6 mm; inhibition zone (IZ) (Candida albicans [14]): 15.8 mm; inhibition zone (IZ) (Staphylococcus aureus [38]): 16.8 mm; inhibition zone (IZ) [42]: 18.7 mm; inhibition zone (IZ) (Mycolicibacterium phlei [43]): 18.9 mm; inhibition zone (IZ) (Staphylococcus aureus [40]): 17.3 mm
